# No end group written: not given here.
# Experiments:
# [1] = system: endothelial and tumor cells; experiment: Cell migration/invasion assays, endothelial and tumor cells; format: cell-based, human; conditions: SCNH2 10 pM, APL-13 10 nM, SM inhibitors 10 μM, n = 3
# How it was run: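 Chemotaxis plates: agonist peptides and 10 μM small-molecule inhibitors or 100 μg/ml immune IgG in FBS-free medium in the lower wells; 8000-10,000 cells/well (e.g. HUVEC) in FBS-free medium on the upper membrane, uncoated for migration or rat-tail collagen I-coated for invasion. Incubated 5-24 h at 37 °C/5% CO2/100% humidity. Membranes methanol-fixed, stained with 0.5% crystal violet, upper cells removed, underside cells photographed and counted.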
# PI3K/Akt in MCF-7 cells = experiment: Western blot, peptide-induced PI3K/Akt phosphorylation in MCF-7; format: cell-based, human
# PI3K/Akt in HMEC-1 cells = experiment: Western blot, peptide-induced PI3K/Akt phosphorylation in HMEC-1; format: cell-based, human
# [2] = system: p44/42 MAPK signaling pathway in MCF-7 cells
# [3] = system: p44/42 MAPK in HMEC-1 cells
# [4] = system: P-PI3K/Akt in NMuMG cells; experiment: Western blot, phosphorylation of PI3K/Akt in NMuMG; format: cell-based, murine; conditions: maximum of dose response
# HUVEC cells = experiment: Cell migration assay, HUVEC; format: cell-based, human; conditions: for peptide response hierarchy in molar potency for mediating cell movement: HUVEC migration
# How it was run: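 Transwell-type chemotaxis plate with uncoated membrane. Test peptides and VEGF-A, at a range of concentrations, in FBS-free medium in bottom wells; 8000–10,000 HUVEC/well in FBS-free medium on top. Incubated 5–24 h at 37°C/5% CO2/100% humidity. Membranes methanol-fixed 5 min and stained with 0.5% crystal violet; upper cells removed. Bottom adherent cells photographed and counted.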
# [5] = system: PI3K/Akt and p44/42 MAPK signaling pathways; experiment: CTX/PTX sensitivity assay; format: cell-based
# rat aortic rings = experiment: Rat aortic ring assay; format: cell-based; conditions: 6 days, p < 0.05
# [6] = system: P-p44/42 MAPK in NMuMG cells; experiment: Western blot, phosphorylation of p44/42 MAPK in NMuMG; format: cell-based, murine; conditions: maximum of dose response
# [7] = system: SCNH2 receptor in enriched MB435 cells; experiment: FACS binding inhibition assay with bSCNH2/SA488, enriched MB435; parameters: species or system human; conditions: enriched MB435, 50 μM peptide, 5 μM bSCNH2 + 10 μg/ml SA488, FACS
# [8] = system: CAM of 10-day-old shell-less embryos; experiment: Chorioallantoic membrane in chick embryo; format: in vivo; conditions: 66 hours
compound,measurement,setting,value
c1cc(CN2CCCNCCNCCCNCC2)ccc1CN1CCCNCCNCCCNCC1 [AMD3100],suppression of SCNH2 and APL-13 induced cell migration and invasion,[1],effectively suppressed
O=c1cc(N2CCOCC2)oc2c(-c3ccccc3)cccc12 [LY294002],suppression of SCNH2 and APL-13 induced cell migration and invasion,[1],effectively suppressed
same,block of APL-13 induced phosphorylation of PI3K/Akt,PI3K/Akt in MCF-7 cells,75%
same,block of SCNH2 induced phosphorylation of PI3K/Akt,PI3K/Akt in MCF-7 cells,93%
same,inhibition of APL-13 induced phosphorylation of PI3K/Akt,PI3K/Akt in HMEC-1 cells,98%
same,inhibition of SCNH2 induced phosphorylation of PI3K/Akt,PI3K/Akt in HMEC-1 cells,96%
CC(C)(C)Cn1c(N)nc2ccc(-c3[nH]c(C(C)(C)C)nc3-c3ccc(F)cc3)nc21 [LY2228820],suppression of SCNH2 and APL-13 induced cell migration and invasion,[1],effectively suppressed
N#CC(=C(/N)Sc1ccccc1N)/C(C#N)=C(/N)Sc1ccccc1N [U0126],suppression of APL-13 induced phosphorylation of p44/42 MAPK,[2],97%
same,suppression of SCNH2 induced phosphorylation of p44/42 MAPK,[2],97%
same,suppression of SCNH2 and APL-13 induced cell migration and invasion,[1],effectively suppressed
same,suppression of APL-13 induced phosphorylation of p44/42 MAPK,[3],95%
same,suppression of SCNH2 induced phosphorylation of p44/42 MAPK,[3],98%
Apelin-13 [APL-13],maximum P-PI3K/Akt compared to the control,[4],8 folds
same,peptide response hierarchy in molar potency for mediating cell movement,HUVEC cells,SCNH2 > VEGF-A > APL-13
same,maximal stimulating concentration,"HUVEC cells; cell migration, dose-response on HUVEC",10 nM
same,effect of CTX on peptide signaling (kinase activation),"[5]; CTX treatment, Western blot",indifferent
same,effect of PTX on peptide signaling (kinase activation),"[5]; PTX pretreatment overnight, 100 pM peptide 10 min",sensitive
same,concentration inducing maximal vessel sprouting,rat aortic rings,10 nM
same,maximum P-p44/42 MAPK compared to the control,[6],5 folds
same,block of the binding of bSCNH2,[7],ineffective
same,neovascularization at all of the tested concentrations,"[8]; angiogenic index, p < 0.005",dramatically induced neovascularization
same,concentration inducing the maximum neovascularization,"[8]; p < 0.005, no statistical difference to VEGF-A at 1 nM",100 nM
adrenomedullin [AM],block of the binding of bSCNH2,[7],ineffective
arginine vasopressin [AVP],block of the binding of bSCNH2,[7],ineffective
"gastrin-releasing peptide (VPLPAGGGTVLTKMYPRGNHWAVGHLM-NH2; UniProt P07492 24-50, looked up) [GRP]",block of the binding of bSCNH2,[7],ineffective
luteinizing hormone-releasing hormone [LHRH],block of the binding of bSCNH2,[7],ineffective
oxytocin [OXT],block of the binding of bSCNH2,[7],ineffective
vascular endothelial growth factor A [VEGF-A],peptide response hierarchy in molar potency for mediating cell movement,HUVEC cells,SCNH2 > VEGF-A > APL-13
